Most compounds without a hit are left out; they make up all but 3.4% or so of the library.
MEKK2 WT-MEK5 – raises or lowers MEK5 binding to wildtype human MEKK2 PB1 domain; Q9Y2U5; bead flow cytometry, Alexa488-MEK5 binding to MEKK2 WT; actives lie on both sides; 290,000 tested, 1.1% active; binding response (% of control), % at 10 µM; in the data active means binding response below about 67% or above about 130%
MEKK2mut PB1 HTS – signal of MEK5 binding to mutant human MEKK2 PB1 domain; bead flow cytometry, Alexa488-MEK5 binding to MEKK2 mutant; percent response, % at 10 µM; 290,000 tested, 0.35% active; AID 1530; in the data active means percent response above about 24%, passing the limit was not always enough
IMP-1 inhibitor – blocks Pseudomonas aeruginosa IMP-1 metallo-beta-lactamase | purified IMP-1, nitrocefin hydrolysis, epi-absorbance fluorescence | inhibition, % at 5.6 µM | 290,000 tested, 0.45% active;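 active means inhibition above the mean plus 3 SD of all compounds in the same screening run, cut at about 4.5% in these data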
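System: Purified IMP-1 | Read-out basis: Percent enzyme inhibition | Controls: IMP-1 with DMSO as 0%, enzyme-free DMSO as 100% | Replicates: One well per compound | Doses: 5.6 µM nominal single concentration | Detection: Epi-absorbance fluorescence, 480 nm excitation, 530 nm emission | Incubation: 25 °C, 15 min preincubation, 25 min reaction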
MEKK3 PB1 HTS – modulators (inhibitors or enhancers) of MEK5 binding to human MEKK3 PB1 domain; bead-based flow cytometry, Alexa488-MEK5 binding to MEKK3; actives lie on both sides; 0 = blocked by unlabeled MEK5, 100 = vehicle; 290,000 tested, 1.4% active; binding response (% of control), % at 10 µM; Q99759;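 active means binding response more than 3 SD above or below the average of its plate-row segment, actives on both sides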;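 further: Alexa488 bead fluorescence after subtracting the streptavidin-only scavenger bead signal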
Target sequence (Q99759 whole entry, looked up, the tested form may be a part): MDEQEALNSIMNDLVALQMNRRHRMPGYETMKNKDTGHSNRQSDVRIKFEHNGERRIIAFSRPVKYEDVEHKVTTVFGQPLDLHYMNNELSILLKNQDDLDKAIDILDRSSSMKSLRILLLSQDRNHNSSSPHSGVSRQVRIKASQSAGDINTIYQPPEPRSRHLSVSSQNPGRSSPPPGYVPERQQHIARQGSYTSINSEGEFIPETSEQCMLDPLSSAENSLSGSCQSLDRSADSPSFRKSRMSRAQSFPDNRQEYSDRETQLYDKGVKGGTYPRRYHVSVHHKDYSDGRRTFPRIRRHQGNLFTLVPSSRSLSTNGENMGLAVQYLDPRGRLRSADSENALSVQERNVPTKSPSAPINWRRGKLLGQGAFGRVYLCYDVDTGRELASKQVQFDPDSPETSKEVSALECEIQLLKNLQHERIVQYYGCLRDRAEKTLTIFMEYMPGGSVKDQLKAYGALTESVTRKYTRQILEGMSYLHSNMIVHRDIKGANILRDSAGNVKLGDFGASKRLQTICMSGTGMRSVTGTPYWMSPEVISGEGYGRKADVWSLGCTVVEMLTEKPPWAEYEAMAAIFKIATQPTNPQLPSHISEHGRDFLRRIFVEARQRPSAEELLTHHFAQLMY
VIM-2 inhibitor – inhibitors of Pseudomonas aeruginosa VIM-2 metallo-beta-lactamase | purified VIM-2, nitrocefin hydrolysis, epi-absorbance fluorescence | 290,000 tested, 0.89% active | inhibition, % at 5.6 µM;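 active means inhibition above the mean of all tested compounds plus 3 SD, cutoff set per screening run, cut at about 7.5% in these data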;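 further: red hydrolysis product quenches plate fluorescence so inhibitors raise well fluorescence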
MEKK2wt confirm – raises or lowers MEK5 binding to wildtype human MEKK2, retest; shares compounds with MEKK3 PB1 HTS; bead flow cytometry, Alexa488-MEK5 binding to MEKK2 WT; actives lie on both sides; binding response (% of control), % at 10 µM; 5,900 tested, 2.4% active; in the data active means binding response below about 16% or above about 210%; inactive means in between
MEKK2mut-MEK5 – signal of MEK5 binding to mutant human MEKK2, retest; shares compounds with MEKK3 PB1 HTS; bead flow cytometry, Alexa488-MEK5 binding to MEKK2 mutant; percent response, % at 10 µM; 5,900 tested, 2% active; AID 1893; in the data active means percent response mostly above about 71%, no sharp cut-off; inactive means mostly below about 38%;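 further: higher means compound restores mutant binding toward wildtype level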
MEKK3-MEK5 inh – MEKK3-MEK5 PB1 inhibition, single concentration confirmation. binding response (% of control), % at 10 µM. bead flow cytometry, Alexa488-MEK5 binding to MEKK3; hits give low values. 5,900 tested, 1.8% active. shares compounds with MEKK3 PB1 HTS;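 active means binding response below 72% of control, or above a set upper limit, though filed actives all read lower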
A number is an active result; . = inactive; / = not tested or not shown; [ ] = remark or other dose.

SMILES	MEKK2 WT-MEK5	MEKK2mut PB1 HTS	IMP-1 inhibitor	MEKK3 PB1 HTS	VIM-2 inhibitor	MEKK2wt confirm	MEKK2mut-MEK5	MEKK3-MEK5 inh
O=S(=O)(NCCSc1ccccc1)c1ccc2c(c1)OCCO2	.	.	.	.	.	/	/	/
CN1CCN(CCc2cn3ncc(C#N)c3nc2-c2ccc(F)cc2)CC1	.	.	.	.	.	/	/	/
Cc1cc(=O)n2nc(N3CCCC(C(=O)NC(C)c4ccccc4)C3)sc2n1 (configuration not stated)	.	.	.	.	.	/	/	/
Cc1ccccc1-n1c(SCc2c(C)noc2C)nnc1-c1cccnc1	28[inhibitor]	30	.	.	.	.	.	.
COc1ccc(NC(=O)C23CC4CC(C2)CC(c2ccc(C)cc2)(C4)C3)cc1	.	.	.	150	.	.	.	.
CCOc1ccccc1N(CC(=O)NC1CCCCC1)S(C)(=O)=O	.	.	.	74.0[inhibitor]	.	.	.	.
COc1ccc(C(=O)N2CCCC(c3ccccc3)C2)cc1 (configuration not stated)	.	.	.	.	.	/	/	/
Nc1ccccc1NC(=O)c1ccccc1N	3.0[inhibitor]	.	.	3.0[inhibitor]	.	.	.	.
Cc1nnc(C)c2c(C)n(-c3cccc4cccnc34)c(C)c12	.	.	.	.	.	/	/	/
O=[N+]([O-])c1ccc(CSc2nc3ccccc3o2)cc1	.	.	.	.	.	/	/	/
Cc1cc(C(=O)NCCCN2CCN(c3cc(Cl)ccc3C)CC2)n(-c2ccccc2)n1	139	.	.	.	.	.	.	.
COC(=O)c1c(NC(=O)c2ccc(OC(C)C)cc2)sc2c1CC(C)(C)NC2(C)C	173.0	.	.	.	.	.	.	.
CN(C)CCCNC(=O)c1cc(C(=O)c2ccc(F)cc2)c[nH]1	.	.	.	.	.	/	/	/
C/C(=N\OC(=O)c1c(-c2ccccc2Cl)noc1C)c1ccncc1	.	.	.	48.0[inhibitor]	.	.	.	.
Cc1ccc(N2CC(C(=O)N/N=C/c3sccc3C)CC2=O)cc1 (configuration not stated)	.	.	.	135.0	.	.	.	.
Cc1cc2oc3cc(NCCC4CCCN4C)ccc3c(=O)c2cc1C (configuration not stated)	178	.	/	.	/	.	.	.
COC(=O)c1sccc1NC(=S)N1CCCCC1	.	.	.	.	.	/	/	/
O=c1[nH]c2ccccc2nc1/C=C/c1ccc(F)cc1	.	.	.	.	.	/	/	/
Fc1ccccc1N1CCN(C(c2ccncc2)c2nnnn2C2CCCC2)CC1 (configuration not stated)	.	.	.	77.0[inhibitor]	.	.	.	.
COc1ccc(/C=N/NC(=O)CCc2c(C)n[nH]c2C)cc1OC	.	.	.	.	.	/	/	/
Cc1ccsc1/C=N/NC(=O)C1CC(=O)N(c2ccc(F)cc2)C1 (configuration not stated)	.	.	.	.	.	/	/	/
O=C(NCc1cccs1)c1cc(-c2ccc(O)cc2)on1	.	.	.	46.0[inhibitor]	.	.	.	.
CCN(Cc1ccncc1)C(=O)CCc1nnc(CCc2ccccc2OC)o1	.	.	.	70[inhibitor]	.	.	.	.
Cc1ccc(OCCN2CCN(CC(O)Cn3c4ccccc4c4ccccc43)CC2)cc1 (configuration not stated)	239	59	.	.	.	.	.	.
CC(=O)N1CCN(C(=S)c2cccc([N+](=O)[O-])c2)CC1	.	.	.	132.0	.	.	.	.
SMILES	MEKK2 WT-MEK5	MEKK2mut PB1 HTS	IMP-1 inhibitor	MEKK3 PB1 HTS	VIM-2 inhibitor	MEKK2wt confirm	MEKK2mut-MEK5	MEKK3-MEK5 inh
O=C(O)c1cccnc1SCC(=O)N1CCCCCC1	.	.	.	.	.	/	/	/
O=C1CCC(=O)N1c1ccccc1	.	.	.	.	.	/	/	/
COc1ccc(CNC(=O)C(c2ccco2)N(C(=O)Cc2cccs2)c2cccnc2)cc1 (configuration not stated)	.	.	.	.	.	/	/	/
CCOC(=O)Nc1ccccc1C(=O)Nc1cc(C)cc(C)c1	.	.	.	.	.	/	/	/
Cc1cccc(N2CCN(C(=S)Nc3ccc4nc(N5CCN(C)CC5)cc(C)c4c3)CC2)c1C	47[inhibitor]	.	.	30[inhibitor]	.	.	.	.
O=C(CN1CCC(O)(c2cccc(F)c2)CC1)NCCc1c[nH]c2ccccc12	178	.	.	.	.	.	.	.
CCOC(=O)N1CCN(C(=O)c2cccc(F)c2)CC1	.	.	.	.	.	/	/	/
COc1ccc(-c2csc(N(CCCN(C)C)C(=O)c3ccccc3C)n2)cc1	143.0	.	.	.	.	.	.	.
NC(=O)COc1ccc(-c2noc(COc3ccccc3[N+](=O)[O-])n2)cc1	.	.	.	132.0	.	.	.	.
COc1cc2c(cc1OC)C(c1cccc(F)c1)CC(=O)N2 (configuration not stated)	.	.	.	.	.	/	/	/
Cc1ccccc1NC(=S)N(CCCN1CCOCC1)Cc1cccnc1	.	.	.	.	.	/	/	/
COc1nc(-c2ccccc2)ccc1-c1noc(COc2ccccc2)n1	.	.	.	132	.	.	.	.
Cc1cccc(C)c1NC(=O)C1CCN(C(=O)c2cccs2)CC1	.	.	.	.	.	/	/	/
O=C(CCCSc1ccccc1)Nc1cccc(CO)c1	.	.	.	.	.	/	/	/
CCc1cc2ccccc2nc1Cl	.	.	.	.	.	/	/	/
CNC(=O)OC(C)CNS(=O)(=O)c1ccc(C)cc1 (configuration not stated)	2.0[inhibitor]	.	.	2.0[inhibitor]	.	.	.	.
Cc1c(NS(C)(=O)=O)c(=O)n(-c2ccccc2)n1C	.	.	.	.	.	/	/	/
Cc1ccc(Nc2c(-c3ccccc3O)nc3ncccn23)cc1	.	.	.	130.0	.	.	.	.
Cc1ccccc1NC(=O)c1c(C)nc(SCC(=O)OCc2ccccc2)c(C#N)c1-c1ccc(F)cc1	.	.	.	144.0	.	.	.	.
Cc1[nH]c(=S)c(C#N)c2c1CCCC2	.	.	.	.	.	/	/	/
Cn1c(=O)oc2cc(S(=O)(=O)NCc3ccccc3)ccc21	.	.	.	.	.	/	/	/
CCCCN1CNC(=S)N(Cc2ccccc2)C1	.	.	.	130.0	.	.	.	.

Compound activity: PubChem, several laboratories
